Columns and labels:
Assay type in all cases: organism-based
Conditions in all cases: in vivo, 168 h, time 1 weeks
[1] = Toxicity in C57BL/6 mouse supplemented with normal chow diet assessed as effect on food intake at 20 mg/kg/day, ip administered for 1 week
Procedure, shortened: (§1)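 Male C57BL/6 mice, 8 weeks old, on normal chow, 12 h light/dark, barrier housing. Dosed intraperitoneally 20 mg·kg−1·day−1 for 7 days alongside vehicle-injected controls. Body weight followed over treatment; food intake, VO2, VCO2, respiratory exchange ratio, and plasma total cholesterol and triglyceride recorded. Mean ± SEM, n = 5–9; t test, P < 0.05.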

[2] = Toxicity in C57BL/6 mouse supplemented with normal chow diet assessed as effect on triglyceride levels at 20 mg/kg/day, ip administered for 1 week; procedure, shortened: as §1
[3] = Toxicity in C57BL/6 mouse supplemented with normal chow diet assessed as effect on carbon dioxide production at 20 mg/kg/day, ip administered for 1 week; procedure, shortened: as §1
[4] = Toxicity in C57BL/6 mouse supplemented with normal chow diet assessed as effect on body weight at 20 mg/kg/day, ip administered for 1 week; procedure, shortened: as §1
[5] = Toxicity in C57BL/6 mouse supplemented with normal chow diet assessed as effect on oxygen consumption at 20 mg/kg/day, ip administered for 1 week; procedure, shortened: as §1
[6] = Toxicity in C57BL/6 mouse supplemented with normal chow diet assessed as effect on plasma total cholesterol content at 20 mg/kg/day, ip administered for 1 week; procedure, shortened: as §1
[7] = Toxicity in C57BL/6 mouse supplemented with normal chow diet assessed as effect on respiratory exchange ratios at 20 mg/kg/day, ip administered for 1 week; procedure, shortened: as §1

Measured: Activity

CNC(=O)Nc1ccc2c(c1)CC[C@@]21OC(=O)N(CC(=O)N(Cc2ccc(F)cc2)[C@@H](C)C(F)(F)F)C1=O
Non-Toxic: all assays above

— ChEMBL document CHEMBL5674890, “Selective inhibition of CBP/p300 HAT by A-485 results in suppression of lipogenesis and hepatic gluconeogenesis” (Cell Death Dis, 2020)
